# Published values collected from several papers.
# Each line is one published result; the experiments were not run side by side.
# Target: Activated CDC42 kinase 1 (TNK2, Homo sapiens, UniProt Q07912)
Compound,assay,conditions,remaining binding
CNC(=O)[C@@H]1CC[C@@H](n2c(-c3ccc4cnccc4c3)nc3ccc(C(=O)NCc4cccc(C(N)=O)c4)cc32)C1,"binding, competition with immobilised ligand",1 µM,100%
CN(CCCC(F)(F)F)c1nccc(-c2cnn3ncccc23)n1,binding,1 µM,83%
Cc1nc(Cc2cccc(C(F)(F)F)c2)sc1-c1ccc(C(N)=O)nc1,"cell-free assay, competition with immobilised ligand",1 µM,100%
COc1cc2ncnc(Nc3ccc(F)c(Cl)c3)c2cc1OCCCN1CCOCC1,"cell-free assay, competition with immobilised ligand",10 µM,77%
c1ccc(N2CCN(Cc3nc4ccccc4[nH]3)CC2)nc1,"binding, competition with immobilised ligand",1 µM,100%
CC1CCCN1c1nccc(-c2cnn3ncccc23)n1 (stereo not shown),binding,1 µM,85%
COc1cnc(Nc2cccc(S(N)(=O)=O)c2)nc1N1CCN(c2ccccc2)CC1,"binding, competition with immobilised ligand",1 µM,97%
COc1ccnn2ncc(-c3ccnc(N(C)C)n3)c12,binding,1 µM,100%
COc1cccc(CNC(=O)c2nc3scc(COCc4ccc(C(=O)O)cc4)c3c(=O)[nH]2)c1,"cell-free assay, competition with immobilised ligand",1 µM,89.6%
O=C(c1ccc(Nc2nccc(-c3cc4ccccc4s3)n2)cc1)N1CCC(N2CCCC2)CC1,"binding, competition with immobilised ligand",1 µM,62%
CCN(CC)Cc1cc(Nc2ccnc3cc(Cl)ccc23)ccc1O,"cell-free assay, competition with immobilised ligand",10 µM,100%
O=C(NCC1CCOCC1)c1n[nH]cc1NC(=O)c1c(F)cccc1F,"binding, competition with immobilised ligand",1 µM,98%
C[C@H]1CCN(c2nccc(-c3cnn4ncccc34)n2)C1,binding,1 µM,100%
CN1CC[C@H](c2c(O)cc(O)c3c(=O)cc(-c4ccccc4Cl)oc23)[C@H](O)C1,"cell-free assay, competition with immobilised ligand",10 µM,74%
CN(C)c1ncc(F)c(-c2cnn3ncccc23)n1,binding,1 µM,77%
O=C(NCCCN1CCOCC1)c1ccc(Nc2ncc(Cl)c(-c3ccc(Cl)s3)n2)cc1,"binding, competition with immobilised ligand",1 µM,53%
CNC(=O)c1cc(Oc2ccc(NC(=O)Nc3ccc(Cl)c(C(F)(F)F)c3)cc2)ccn1,"cell-free assay, competition with immobilised ligand",10 µM,89%
C=CC(=O)N1CCC(C(=O)NCC(=O)N2CCN(c3nc(-c4cnc(N)nc4C(F)F)nc(N4CCOCC4)n3)CC2)CC1,"binding, competition with immobilised ligand",1 µM,100%
O=C(NC[C@@H]1[C@H]2CN(C(=O)OCc3cc(C(F)(F)F)cc(C(F)(F)F)c3)C[C@@H]12)c1ccc2[nH]nnc2c1,"cell-free assay, competition with immobilised ligand",1 µM,100%
Cc1nc(Nc2ncc(C(=O)Nc3c(C)cccc3Cl)s2)cc(N2CCN(CCO)CC2)n1,"cell-free assay, competition with immobilised ligand",0.1 µM,4%
COc1cc(-c2cn(C3CCc4c(F)cccc4N(CC(F)(F)F)C3=O)nn2)ccc1-n1cnc(C)c1 (stereo not shown),"cell-free assay, competition with immobilised ligand",1 µM,100%
CS(=O)(=O)CCNCc1ccc(-c2ccc3ncnc(Nc4ccc(OCc5cccc(F)c5)c(Cl)c4)c3c2)o1,"cell-free assay, competition with immobilised ligand",10 µM,93%
CN([C@@H]1CCc2c(CC(=O)O)c3ccccc3n2C1)S(=O)(=O)c1ccc(F)cc1,"cell-free assay, competition with immobilised ligand",1 µM,100%
COc1ncc2cc3ccccc3nc2c1C#N,"cell-free assay, competition with immobilised ligand",5 µM,95%
Cc1cnn2ncc(-c3ccnc(N(C)C)n3)c2c1,binding,1 µM,100%
Cc1cnc(Nc2ccc(C(=O)N3CCC(N4CCCC4)CC3)cc2)nc1-c1cc2ccccc2s1,"binding, competition with immobilised ligand",1 µM,10%
C[C@H](c1ccc(F)cc1)N(Cc1cccc(C(=O)O)c1)C(=O)c1cnc2ccccc2c1,"cell-free assay, competition with immobilised ligand",1 µM,100%
COC(=O)Nc1nc2cc(C(=O)c3ccccc3)ccc2[nH]1,"cell-free assay, competition with immobilised ligand",0.1 µM,100%
N[C@@H]1CCN(c2nccc(-c3cnn4ncccc34)n2)C1,binding,1 µM,100%
Cc1c(-c2ccccc2)oc2c(C(=O)OCCN3CCCCC3)cccc2c1=O,"cell-free assay, competition with immobilised ligand",10 µM,94%
CCC(=O)N[C@H]1CC[C@@H](C(=O)N(C)c2ccc(-c3nc4ccccc4o3)cc2)C1,"cell-free assay, competition with immobilised ligand",1 µM,84%
